High-throughput results as filed in PubChem.
Jurkat NFkB inh: inhibitors of the PMA/ionomycin-induced NF-kB reporter in Jurkat cells | PMA/ionomycin-induced NF-kB luciferase reporter, luminescence | inhibition, % at 4 µM | 330,000 compounds, 0.53% hits | AID 435003; in the data active = inhibition above about 50%
CHOP inhibitor: inhibitors of CHOP induction in ER stress response; 220,000 compounds, 3.8% hits; AID 2732; CHO-K1 CHOP-promoter luciferase, tunicamycin-induced, 15-18 h; inhibition, % at 10 µM;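 active = compounds that reduced the stress-induced luciferase reporter signal by more than about 70% of percent inhibition, limit read from the data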;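 note: 0% = tunicamycin plus vehicle and 100% = wells without tunicamycin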
UPR CHOP act: apoptotic UPR (CHOP) activation; CHO-CHOP luciferase reporter, luminescence; percent of tunicamycin response over DMSO baseline; activation, % at 10 µM; 330,000 compounds, 0.34% hits; AID 449763;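 active = at 10 µM dose, activation of 40% or more, normalized to positive control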;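 note: 100% = tunicamycin at 10 µg/mL and 0% = DMSO alone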
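Test system: CHO-CHOP cells, stable luciferase reporter of PERK-eIF2a-CHOP signalling | Quantity: 500 CHO-CHOP cells per well | Buffer or medium: F12 plus 10% serum | Compound dosing: 10 µM single point, 0.5% DMSO | Schedule: 6 h compound treatment, 37 °C | Signal: Luciferase luminescence | Control set: Tunicamycin high control, DMSO low control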
697 NFkB inh: inhibitors of the PMA/ionomycin-induced NF-kB reporter in 697 B cells; 697 B-cell NF-kB luciferase reporter, 16 h; inhibition, % at 4 µM; 330,000 compounds, 0.33% hits; AID 435022; in the data active = inhibition above about 35%
XBP1 UPR activ: adaptive UPR (XBP1) activation; CHO-XBP1 luciferase reporter, IRE1-XBP1 UPR activation, luminescence; percent of tunicamycin response, DMSO as zero; 330,000 compounds, 0.33% hits; activation, % at 20 µM;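 active = versus positive control, 20 µM dose yields 30% or more activation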;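 note: 100% = tunicamycin at 10 µg/mL and 0% = DMSO only wells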
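Assay system: IRE1-XBP1 luciferase reporter CHO line. Input: 1000 cells/well. Buffer or medium: F12 with 10% serum. Doses: 20 µM, 1% DMSO. Times: overnight seeding at 37 °C, 6 h compound treatment at 37 °C. Technique: Steady-Glo luciferase glow luminescence, 10 min after reagent addition.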
Numbers without * were called inactive; . = no result shown; ! = not confirmed by another sample. This is one part of a sample in which hits are shown more often than they occur.

SMILES	Jurkat NFkB inh	CHOP inhibitor	UPR CHOP act	697 NFkB inh	XBP1 UPR activ
CCc1nc(SCC(=O)Nc2nnc(CC)s2)c2c(C)c(C)sc2n1	-5	96*	-1	-36	1
CSc1nc(C)cc(SCC(=O)Nc2ccccc2)n1	8	6	-2	12	-2
O=c1oc(-c2cccs2)nc2sc3c(c12)CCCC3	4	8	5	-32	-1
COC(=O)c1cc(C(=O)OCC(=O)N(C)c2ccccc2)cc([N+](=O)[O-])c1	-4	.	-1	11	0
Cc1sc(N)c(C(=O)c2ccccc2)c1C	10	8	1	-1	-3
NC(=S)c1ccc[n+]([C@@H]2O[C@@H](COP(=O)([O-])OP(=O)(O)OC[C@H]3O[C@@H](n4cnc5c(N)ncnc54)C(OP(=O)(O)O)[C@H]3O)C(O)C2O)c1 (stereo not given in full)	.	-6	.	.	.
COc1ccc(-c2coc3cc4oc(=O)cc(C)c4cc23)cc1F	36	-6	2	-13	3
COc1c(Cl)cc(Cl)cc1C(=O)Nc1ccc(C(=O)O)cc1	8	8	0	1	0
O=C(COC(=O)COc1ccccc1F)NCCc1ccc(F)cc1	1	.	-1	15	-3
COc1ccc(NC(=O)c2ccc(Cl)c(S(=O)(=O)NCC3CCCO3)c2)c(OC)c1 (stereo not given)	6	.	1	18	-5
Oc1c(C(c2cccs2)N2CCN(c3ccccc3)CC2)ccc2cccnc12 (stereo not given)	-10	99*	87*	-38	4
O=C1c2ccccc2C(=O)C2OC12 (stereo not given)	6	.	66*	6	-3
Cc1[nH]c2ccccc2c1C1C(c2ccccc2)=NN=C(C(C)C)N1O (stereo not given)	-15	72*	-2	2	-1
CCOC(=O)c1ccccc1NC1CC(=O)N(c2ccccc2C)C1=O (stereo not given)	12	1	1	11	1
CC(=O)c1cccc(OCc2cc(C(=O)NCCC3=CCCCC3)no2)c1	-77	.	4	-133	-7
Cc1ccc(CN=c2c([N+](=O)[O-])nn(-c3cccc(Cl)c3)n2O)cc1	-14	84*	-1	-33	-1
CCOc1cc(/C=C2\CN(C)C/C(=C\c3ccc(O)c(OCC)c3)C2=O)ccc1O	33	.	44*	-57	-4
Cc1ccc(CNC(=O)Cc2csc(Nc3nc(=S)[nH]c4ccccc34)n2)cc1	4	29	2	21	0
Clc1ccccc1C1CC(c2ccccc2)Nc2ncnn21 (stereo not given)	9	92*	-1	8	-1
Cc1ccccc1S(=O)(=O)c1c(C)cc(C)n(C(C)C)c1=O	13	39	4	-2	-1
Cc1cccc(N2CCN(CC(=O)Nc3ccccc3[N+](=O)[O-])CC2)c1C	3	77*	2	11	0
CC(C)[C@@H]1NC(=O)[C@H](CCCCN)NC(=O)[C@@H](Cc2c[nH]c3ccccc23)NC(=O)[C@H](Cc2ccc(O)cc2)NC(=O)[C@H](C)N(C)C(=O)[C@H](Cc2ccccc2)NC1=O	.	-1	.	.	.
Cc1nc2ccccc2c(=O)n1N	0	51	1	9	3
OC(CN1CCN(C(c2ccccc2)c2ccccc2)CC1)c1ccccc1 (stereo not given)	-27	.	0	5	-5
Cc1cc(C)n2nc(C(=O)N3CCCC(N4CCN(c5ccccc5C)CC4)C3)cc2n1 (stereo not given)	14	.	1	-48	-2
SMILES	Jurkat NFkB inh	CHOP inhibitor	UPR CHOP act	697 NFkB inh	XBP1 UPR activ
CN(C)c1ccc(S(=O)(=O)NCC(=O)NCCC2=CCCCC2)cc1[N+](=O)[O-]	11	.	25	23	-2
CC1=C(C(=O)Nc2ccccc2)C(c2ccc(C)cc2)N=C(Nc2nc3ccccc3o2)N1 (stereo not given)	9	88*	74*	23	16
Cc1cccc(C(=O)NC(=S)Nc2cccc3nc(C)ccc23)c1	7	.	0	5	-3
O=C(Nc1ccc(N2CCCC2)c(S(=O)(=O)Nc2cccc(C(F)(F)F)c2)c1)c1cccs1	2	90*	-2	-4	-3
Cc1ccc(OCC(=O)Nc2c3c(nn2C(C)(C)C)CS(=O)(=O)C3)cc1	-5	.	0	2	-1
Cc1ccc(S(=O)(=O)N2CCC(C(N)=O)CC2)cc1[N+](=O)[O-]	4	.	1	-19	-6
CCc1nc(Nc2ccc(OC)c(OC)c2)c2nnn(Cc3ccccc3Cl)c2n1	20	91*	1	-28	5
CC1CCC(NC(=O)c2ccc(/C=C3\Oc4ccccc4N(C)C3=O)cc2)CC1 (stereo not given)	.	91*	.	.	.
CCOC(=O)c1ccc(NC(=O)Cc2coc3cc4c(cc23)CCC4)cc1	5	77*	-1	-8	-1
Cc1nc2ccc(C(C(F)(F)F)(C(F)(F)F)C(F)(F)F)cc2[nH]1	8	73*	1	-8	-2
Cc1ccc(C(=O)Nc2cccc(C(F)(F)F)c2)cc1NC(=O)c1cnnc2ccccc12	-20	89*	2	-33	-4
CCc1cccc(NC(=O)CS(=O)Cc2nc(-c3ccc(C)cc3)oc2C)c1 (stereo not given)	5	93*	0	12	-2
Cc1ccc(Oc2nc3c(c(=O)n(Cc4ccccc4F)c(=O)n3C)n2C)cc1	4	94*	1	26	1
COC(=O)c1cc(-c2ccc3c(c2)OCO3)nc2ccccc12	3	31	0	-5	11
O=c1oc2ccccc2cc1-c1ccc(O)cc1	-64	-5	5	-107	1
CN1N=C(c2ccc(Cl)cc2)CC(c2ccc(Cl)cc2)C1=O (stereo not given)	-9	24	-1	2	-1
Cc1ccccc1Nc1nc(N)nc(CSc2nnnn2-c2ccccc2)n1	14	54	-1	12	-3
COc1ccc2c(c1)c(=O)oc1cc3occ(C(C)(C)C)c3cc12	1	87*	2	-17	5
CC(C)Cc1nn2c(=O)cc(CSCC(=O)Nc3ccccc3F)nc2s1	-2	.	6	-4	-5
CC1=C(C(=O)OCC(C)C)C(c2cccc(F)c2)N2C(=O)C(C)SC2=N1 (stereo not given)	-11	78*	-3	-7	-5
Cn1c(CNC(=O)c2ccc(Cl)cc2)nnc1SCC(=O)Nc1sc2c(c1C#N)CCCC2	-6	91*	1	3	0
C/C(=N\O)C(=O)OC1CC(C)CCC1C(C)C (stereo not given)	12	88*	-3	-2	1
O=C(CN(CCc1ccccc1)S(=O)(=O)c1ccc(Cl)cc1)N/N=C/c1ccc2c(c1)OCO2	13	77*	1	15	-3
Nc1nncn1C(=O)CCc1ccccc1	-11	31	1	14	0
CC(NC(=O)Cn1cc([N+](=O)[O-])cn1)c1ccc(C(C)(C)C)cc1 (stereo not given)	10	.	0	15	1
